Myeloid diff 2: promotes myeloid progenitor differentiation | ER-HoxA9 myeloid progenitors, lysozyme-GFP differentiation, flow cytometry | calls only at 10 µM | 360,000 tested, 1% active | AID 624256;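 active means normalized GFP-positive differentiation at or above the plate's own cutoff, the solvent-only control mean plus 3 SD; inconclusive means no clear call, values can overlap the other calls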;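 further: cells exposed to compound for four days before flow analysis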
Granule exo inh: lytic granule exocytosis inhibition; TALL-104 LAMP-1 surface exposure, flow cytometry; cells stimulated with thapsigargin and PMA; inhibition, % at 10 µM; 360,000 tested, 0.66% active;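 active means inhibition above about 55%, limit read from the data; inconclusive means no clear call, values can overlap the other calls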
CendR NRP1 mod: NRP-1/CendR interaction modulation. O14786. 360,000 tested, 0.85% active. inhibition, % at 25 µM. FAM-RPARPAR peptide binding to NRP-1, fluorescence polarization;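 active means inhibition or corrected inhibition above about 18%, plus a signal ratio from 0.5 to 1.5, limit read from the data, passing the limit was not always enough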
Arr AP2 block: inhibitors of human beta-arrestin and AP2 interaction | FITC-arrestin peptide / GST-AP2 beads, flow cytometry; AP2 beta2 appendage carries R879A mutation | inhibition, % at 10 µM | 340,000 tested, 0.31% active | AID 504490;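 active means inhibition above a set limit, near 3 SD of compounds lacking own fluorescence, cut at about 54% in these data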;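 further: plate controls were DMSO wells for no effect and 5 µM unlabelled arrestin peptide for full effect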
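System: GST-AP2 R879A glutathione beads | Also added: FITC-arrestin peptide, 50 nM | Times: 12 min plus 1 h, RT | Signal: Bead flow cytometry, FITC channel | Buffer or medium: PBS with 0.05% Tween 20 and 0.1% BSA | Read-out basis: Percent drop in bead-associated FITC signal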
ATG4B inh: blocks human ATG4B protease cleavage of LC3 substrate; ATG4B cleavage of LC3-PLA2, NBD-HPC fluorescence, 1 h; Q9Y4P1; inhibition, % at 8.33 µM; 340,000 tested, 0.51% active; in the data active means inhibition above about 40%
ABCB6 inh 2: human ABCB6 transporter inhibition. K562-ABCB6 porphyrin accumulation, flow cytometry, 1 h; stronger effect = lower value. Q9NP58. 360,000 tested, 0.19% active. fluorescence ratio to DMSO, % at 10 µM. AID 602162;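 active means fluorescence ratio to DMSO below 75%, the collection mean minus 3 SD; inconclusive means too few cells collected in the well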;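 further: signal is porphyrin accumulated inside mitochondria; 100% equals median channel fluorescence of DMSO control wells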
Arr-AP2 CP1: inhibitors of human beta-arrestin and AP2 interaction. inhibition, % at 10 µM. 1,300 tested, 2% active. shares compounds with Arr AP2 block. GST-AP2 beads, FITC arrestin peptide binding, flow cytometry; GST-fused beta2-adaptin appendage, R879A mutant;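 active means inhibition above a set limit, roughly 3 SD of non-fluorescent compound noise, cut at about 38% in these data; inactive means inhibition at or below that limit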;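 further: loss of bead fluorescence from 50 nM FITC arrestin peptide bound to appendage; 0% = negative control wells and 100% = excess unlabelled arrestin peptide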
Target sequence (P63010 whole entry, looked up, the tested form may be a part, one chain of several): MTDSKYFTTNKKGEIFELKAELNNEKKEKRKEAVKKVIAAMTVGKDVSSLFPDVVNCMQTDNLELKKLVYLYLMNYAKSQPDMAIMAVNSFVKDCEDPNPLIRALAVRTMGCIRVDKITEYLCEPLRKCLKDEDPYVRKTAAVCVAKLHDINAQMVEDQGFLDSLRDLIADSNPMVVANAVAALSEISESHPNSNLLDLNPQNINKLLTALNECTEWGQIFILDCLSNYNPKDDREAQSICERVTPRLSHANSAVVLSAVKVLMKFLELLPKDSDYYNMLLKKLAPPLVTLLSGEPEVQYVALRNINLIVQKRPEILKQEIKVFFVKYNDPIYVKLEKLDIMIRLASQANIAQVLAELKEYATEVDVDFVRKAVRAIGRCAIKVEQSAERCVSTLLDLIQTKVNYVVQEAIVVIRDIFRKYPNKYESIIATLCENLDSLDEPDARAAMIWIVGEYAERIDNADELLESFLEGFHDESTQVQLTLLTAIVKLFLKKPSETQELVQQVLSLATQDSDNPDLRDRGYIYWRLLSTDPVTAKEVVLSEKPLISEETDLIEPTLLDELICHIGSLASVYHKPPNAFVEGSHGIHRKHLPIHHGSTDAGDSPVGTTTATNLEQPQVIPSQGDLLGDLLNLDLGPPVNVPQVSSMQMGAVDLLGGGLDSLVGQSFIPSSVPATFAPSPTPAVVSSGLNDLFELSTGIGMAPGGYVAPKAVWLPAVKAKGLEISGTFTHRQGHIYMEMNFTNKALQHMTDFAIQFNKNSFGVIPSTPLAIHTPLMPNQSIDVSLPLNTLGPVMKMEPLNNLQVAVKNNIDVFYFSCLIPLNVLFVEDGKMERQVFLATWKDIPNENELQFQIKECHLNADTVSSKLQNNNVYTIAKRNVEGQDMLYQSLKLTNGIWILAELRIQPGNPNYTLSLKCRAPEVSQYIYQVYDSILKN
GST GSH counter: counter-screen for beta-arrestin AP2 inhibitors: GST-GSH bead binding | shares compounds with Arr AP2 block | GST-fluorescein binding to GSH beads, fluorescence | inhibition, % at 10 µM | 1,300 tested, 2% active | AID 588338;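 active means inhibition above 50%, about 3 SD of the inhibition seen with non-fluorescent compounds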;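 further: fluorescein maleimide labelled GST captured on 4 micron glutathione beads; higher means more loss of bead fluorescence from quenching or blocked binding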
Active calls of the source: *; i = inactive; ? = inconclusive; / = no result given. Hits are enriched below; roughly 3.3% of the tested compounds scored in any of these assays.

SMILES	Myeloid diff 2	Granule exo inh	CendR NRP1 mod	Arr AP2 block	ATG4B inh	ABCB6 inh 2	Arr-AP2 CP1	GST GSH counter
O=C(COc1ccccc1C(=O)c1cnn(-c2ccccc2)c1)Nc1ccc2ccccc2c1	i	2.2	5.3	2.5	23.2	96.0	/	/
CCc1ccc2[nH]c(=O)c(CN(CCN(CC)CC)C(=S)NCc3ccco3)cc2c1	i	-0.6	-24.4	55.3*	-0.1	98.0	9.3	-6.9
CCNc1nc(NCC)n2c(SCC(=O)Nc3cccc(Cl)c3)nnc2n1	i	3.2	2.8	59.1*	-1.7	95.0	-8.5	1.7
Cc1ccc(N(CCC#N)C(=O)COC(=O)c2ccccn2)cc1	i	-1.8	-16.9	69.0*	-0.5	104.0	-5.6	-0.6
CC12CCC(=O)N1C(C(=O)Nc1cc(Cl)ccc1N1CCOCC1)CS2 (centres undefined)	i	-16.4	16.4	-2.9	-5.3	92.0	/	/
CC(C)Cn1c(N)c(C(=O)COC(=O)c2ccc(O)cc2O)c(=O)n(C)c1=O	i	0.5	-16.9	-6.0	-11.5	92.0	5.1	-6.4
CCOC(=O)c1ccc(NC(=O)c2ncn3c2C(=O)NC[C@H]3C)cc1	i	-3.6	0.5	/	/	97.0	/	/
CC1(C)CC(=O)C=C(c2ccccc2-c2ccc3cc[nH]c3c2)C1=O	i	-5.5	-6.4	/	/	107.0	/	/
CC(C)(C)NC(=O)C1Cc2ccccc2CN1C(=O)Nc1ccccc1Cl (centres undefined)	i	2.4	6.8	82.8*	-4.3	99.0	3.1	-0.1
COc1ccc(N2C(=O)CCC(C(=O)NCc3ccccn3)C2c2ccc(F)cc2)cc1 (centres undefined)	i	-2.3	-3.5	14.3	-14.7	97.0	/	/
COc1cccc(C2C(C(=O)c3ccc(C)o3)=C(O)C(=O)N2c2cc(C)on2)c1 (centres undefined)	i	2.9	-6.0	-4.6	-13.1	97.0	/	/
Cc1cc(C)c2nc(Cl)c(Cl)nc2c1	i	-7.3	-14.2	-0.4	4.4	103.0	/	/
CCc1ccc(CN(C(=O)c2ccco2)C2CCS(=O)(=O)C2)cc1 (centres undefined)	i	-9.0	-3.2	66.9*	0.5	95.0	-14.8	-1.3
Cc1cc(C)cc(N2C(=O)CCN(Cc3ccccc3)C2=O)c1	i	-2.1	0.1	43.4	-7.9	94.0	/	/
Cc1ccc(NC(=O)Nc2cnccn2)cc1C	i	-5.0	-11.9	8.8	-0.8	97.0	2.8	-1.6
CN1/C(=C\C=O)C(C)(C)c2ccccc21	i	3.4	-9.7	-18.5	-11.8	261.0	/	/
CSc1cccc(NC(=S)N(Cc2ccc(C)cc2)Cc2ccccn2)c1	i	0.8	1.3	54.0*	-1.2	96.0	-7.6	-9.4
O=C1N[C@@H](c2ccccc2)COC(=O)[C@@H](Cc2ccc(F)cc2)CC/C=C/C[C@H]1CC(=O)N(CCO)Cc1ccccc1	?	-4.4	-4.9	50.3	-6.4	98.0	/	/
CCc1ccc2[nH]c(=O)c(CN(CCN3CCCC3)C(=O)NC3CCCCC3)cc2c1	i	-1.4	1.3	-2.4	1.2	103.0	17.8	1.2
COc1ccc(-c2cc(C)no2)cc1S(=O)(=O)N(C)Cc1ccco1	i	-0.5	4.0	9.3	1.8	94.0	/	/
COc1ccc(-c2csc(NC(=S)NC(=O)/C=C/c3ccco3)n2)cc1Br	/	-1.7	-17.5	87.7*	10.0	99.0	-1.6	-8.6
CSCC[C@H](Nc1ncnc2sc(C)c(C)c12)C(=O)O	i	1.1	3.2	-4.7	6.7	103.0	/	/
CCOC(=O)C1(C(F)(F)F)N=C(c2cccnc2)OC(N2CCCCC2)=N1 (centres undefined)	i	-5.3	3.9	1.0	-3.3	100.0	/	/
Nc1c(N(C(=O)Nc2ccc(Cl)c(Cl)c2)C2CCCC2)c(=O)[nH]c(=O)n1Cc1ccccc1	i	3.5	-0.6	84.0*	-1.9	119.0	3.0	-5.3
O=C(O)c1ccc(/C=N\Nc2ccc(S(=O)(=O)N3CCOCC3)cc2[N+](=O)[O-])cc1	i	2.1	6.6	27.3	-3.4	100.0	/	/

Source: PubChem BioAssay (several laboratories)
